Reference: ChEMBL document CHEMBL1133501, “Conformationally constrained anesthetic steroids that modulate GABA(A) receptors” (J Med Chem, 2000)

How the values were obtained:
[1] = target: GABA-A receptor; anion channel; assay: Inhibition of binding of tert-butyl bicyclophosphorothionate ([35 S]TBPS) at Gamma-aminobutyric acid A receptor from rat whole brain membranes; assay type: cell membranes, Membrane
Mus musculus = assay: Hypnotic dose required to cause a loss of righting reflex for a minimum period of 30 s in 50 percent of treated mice after intravenous administration.; assay type: functional
How it was run: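 Mice given steroid intravenously. The endpoint was loss of righting reflex lasting at least 30 s. The dose producing this in 50% of treated mice (HD50) was derived by probit analysis and expressed in µmol·kg-1.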

| Structure (SMILES) | IC50 [1] | HD50 (Mus musculus) |
| --- | --- | --- |
| CC(=O)[C@H]1CC[C@H]2[C@@H]3CC[C@H]4C[C@H](O)CC[C@]4(C)[C@H]3CC[C@]12C [BREXANOLONE] | 155 nM | 10 µM/kg |
| C[C@]12CC[C@@H](O)C[C@@H]1CC[C@@H]1[C@@H]2CC[C@]2(C)C(=O)CC[C@@H]12 [ANDROSTERONE] | 1370 nM | 68.9 µM/kg |
| C[C@]12CC[C@@H](O)C[C@H]1CC[C@@H]1[C@@H]2CC[C@@]2(C)[C@H]1C[C@@H]1O[C@@H]12 | 159 nM | 38 µM/kg |
| C[C@]12CC[C@@H](O)C[C@@H]1CC[C@@H]1[C@@H]2CC[C@]2(C)[C@@H](C(=O)CO)CC[C@@H]12 | 192 nM | 18.5 µM/kg |
| C[C@]12CC[C@@H](O)C[C@@H]1CC[C@@H]1[C@@H]2CC[C@]2(C)[C@@H](O)CC[C@@H]12 [ANDROSTANDIOL] | 1870 nM | 239.4 µM/kg |
| C[C@]12CC[C@@H](O)C[C@H]1CC[C@@H]1[C@@H]2CC[C@@]2(C)[C@H]1CC[C@@]21CO1 | 221 nM | 22.6 µM/kg |
| C[C@]12CC[C@@H](O)C[C@@H]1CC[C@@H]1[C@@H]2CC[C@@]2(C)[C@H]1CC[C@@]21CO1 | 55 nM | 19.8 µM/kg |
| CC(=O)[C@H]1CC[C@H]2[C@@H]3CC[C@@H]4C[C@H](O)CC[C@]4(C)[C@H]3CC[C@]12C [ELTANOLONE] | 145 nM | 9.5 µM/kg |
| C[C@]12CC[C@@H](O)C[C@@H]1CC[C@@H]1[C@@H]2CC[C@@]2(C)[C@H]1CC[C@@]21CCO1 | 232 nM | 62.8 µM/kg |
| C[C@]12CC[C@@H](O)C[C@@H]1CC[C@@H]1[C@@H]2CC[C@@]2(C)[C@H]1C[C@@H]1O[C@@H]12 | 255 nM | 17.3 µM/kg |
| C[C@]12CC[C@@H](O)C[C@@H]1CC[C@@H]1[C@@H]2CC[C@@]2(C)[C@H](C#N)CC[C@@H]12 | 1240 nM | 114.9 µM/kg |
| CO[C@H]1CC[C@H]2[C@@H]3CC[C@H]4C[C@H](O)CC[C@]4(C)[C@H]3CC[C@]12C | 210 nM | 23.1 µM/kg |
| C[C@]12CC[C@@H](O)C[C@@H]1CC[C@@H]1[C@@H]2CC[C@@]2(C)[C@H]1C[C@@H]1CO[C@@H]12 | 2530 nM | 146.9 µM/kg |
| C[C@]12CC[C@@H](O)C[C@@H]1CC[C@@H]1[C@@H]2CC[C@]2(C)[C@@H]3O[C@@H]3C[C@@H]12 | 5350 nM | 68.4 µM/kg |
| C[C@]12CC[C@H]3[C@@H](CC[C@H]4CC(O)CC[C@@]43C)[C@@H]1CC(=O)C2 (stereo not given in full) |  | 134.7 µM/kg |
| CC(=O)[C@H]1CC[C@H]2[C@@H]3CC[C@H]4C[C@H](O)CC[C@]4(C)[C@H]3C(=O)C[C@]12C [ALFAXALONE] |  | 6.3 µM/kg |
